Measurements: ChEMBL document CHEMBL4190207, “Lignans from the Roots of Taxus wallichiana and Their α-Glucosidase Inhibitory Activities” (J Nat Prod, 2017)

Test: Inhibition of Saccharomyces cerevisiae alpha-glucosidase using p-nitrophenyl-alpha-D-glucopyranoside as substrate after 30 mins
Procedure, shortened: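 Reaction started by adding 3 mM p-nitrophenyl-α-D-glucopyranoside and 0.2 U/mL α-glucosidase (both stock concentrations) in 0.01 M phosphate buffer, pH 7.0, to the sample solution. Incubated at 37 °C for 30 min, then stopped with 0.1 M Na2CO3. Activity read as absorbance at 401 nm. IC50 is the concentration giving 50% inhibition of enzyme activity. Acarbose was the positive control.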

Row | SMILES | IC50 [µM]
1 | COc1cc2c(cc1O)C1c3cc(O)c(O)cc3C(=O)C(C2)C1CO (stereo unspecified) | 135
2 | COc1cc(C[C@H]2C(=O)OC[C@@H]2C(=O)c2ccc(O)c(OC)c2)ccc1O | 79.1
3 | COc1cc([C@H]2c3cc(O)c(OC)cc3C[C@H]3[C@H](OC)OC[C@H]23)ccc1O | 35.3
4 | COc1cc(C[C@H]2[C@@H](OC)OC[C@@H]2[C@H](OC)c2ccc(O)c(OC)c2)ccc1O | 133
5 | COc1cc([C@H]2c3cc(O)c(OC)cc3C[C@H]3[C@@H](OC)OC[C@H]23)ccc1O | 38.8
6 | COc1cc2c(cc1O)C1c3cc(OC)c(O)cc3C(=O)C(C2)C1CO (stereo unspecified) | 52.2
7 | COc1cc([C@@H](OC)[C@@H]2CO[C@H](c3ccc(O)c(OC)c3)[C@@H]2CO)ccc1O (relative stereo) | 170
8 | COc1cc([C@H]2OC[C@@H]([C@@H](OC)c3ccc(O)c(OC)c3)[C@H]2CO)ccc1O (relative stereo) | 42.9
9 | C[C@H]1O[C@H](O[C@H]2[C@H](O)[C@@H](O)[C@@H](O[C@H]3[C@H](O)[C@@H](O)C(O)O[C@@H]3CO)O[C@@H]2CO)[C@H](O)[C@@H](O)[C@@H]1N[C@H]1C=C(CO)[C@@H](O)[C@H](O)[C@H]1O (stereo partly specified) [ACARBOSE] | 215
10 | COc1cc([C@H]2c3cc(O)c(OC)cc3C[C@H]3C(=O)OC[C@H]23)ccc1O [ALPHA-CONIDENDRIN] | 194
11 | COc1cc(C[C@H]2COC(=O)[C@@H]2Cc2ccc(O)c(OC)c2)ccc1O [MATAIRESINOL] | 175
